Published values from different studies.
Lines come from different studies, so protocols differ.
Action: inhibitor
VCP: Transitional endoplasmic reticulum ATPase (VCP, Homo sapiens, UniProt P55072)
P4HB: Protein disulfide-isomerase (P4HB, Homo sapiens, UniProt P07237)
SLCO1B3: Solute carrier organic anion transporter family member 1B3 (SLCO1B3, Homo sapiens, UniProt Q9NPD5)
BLK: Tyrosine-protein kinase Blk (BLK, Homo sapiens, UniProt P51451)
SLCO1B3 S112A: Solute carrier organic anion transporter family member 1B3 (SLCO1B3, Homo sapiens, UniProt Q9NPD5, S112A)
HDAC4: Histone deacetylase 4 (HDAC4, Homo sapiens, UniProt P56524)

SMILES | target | test | conditions | IC50
Cc1cc2c(C(N)=O)nccc2n1-c1nc2c(c(NCc3ccccc3)n1)CCCN2 | VCP | enzyme activity, ADP detection |  | 0.121 µM
O=C(OC[C@H]1O[C@@H](OC(=O)c2cc(O)c(O)c(O)c2)[C@H](OC(=O)c2cc(O)c(O)c(O)c2)[C@@H](OC(=O)c2cc(O)c(O)c(O)c2)[C@@H]1OC(=O)c1cc(O)c(O)c(O)c1)c1cc(O)c(O)c(O)c1 | P4HB | enzyme activity, fluorescence |  | 2.9 µM
CC(C)n1c(/C=C/C(O)CC(O)CC(=O)O)c(-c2ccc(F)cc2)c2ccccc21 (centres unmarked) | SLCO1B3 | transporter uptake, radiometric | 2 min | 0.109 µM
C=CC(=O)Nc1cccc(Oc2nc(Nc3ccc(N4CCN(C)CC4)cc3)nc3ccoc23)c1 | BLK | enzyme activity |  | < 0.000254 µM
CCN(CCO)CCCC(C)Nc1ccnc2cc(Cl)ccc12 (centres unmarked) | Procathepsin L (CTSL, Homo sapiens, UniProt P07711) | enzyme activity, fluorescence |  | 234 µM
Cc1cc2c(C(N)=O)cccc2n1-c1nc2c(c(NCc3ccccc3O)n1)CCCN2 | VCP | enzyme activity, ADP detection |  | 0.053 µM
CCc1oc2cc(F)ccc2c1C(=O)c1cc(Br)c(O)c(Br)c1 | Solute carrier family 2, facilitated glucose transporter member 9 (SLC2A9, Homo sapiens, UniProt Q9NRM0) | transporter uptake | oocytes | 30.4 µM
Cc1cc2c(C(N)=O)cccc2n1-c1nc2c(c(NCc3ccccn3)n1)CCCN2 | VCP | enzyme activity, ADP detection |  | 0.115 µM
COc1cccc2c1C(=O)c1c(O)c3c(c(O)c1C2=O)C[C@@](O)(C(=O)CO)C[C@@H]3O[C@H]1C[C@H](N)[C@H](O)[C@H](C)O1 | SLCO1B3 S112A | transporter uptake, radiometric | 2 min | > 100 µM
Cc1cc2c(C(N)=O)cccc2n1-c1nc2c(c(NCc3ccncc3)n1)CCCN2 | VCP | enzyme activity, ADP detection |  | 0.381 µM
O=C(O[C@@H]1[C@@H](O)[C@H](Oc2cc(O)c3c(c2)O[C@H](c2ccccc2)CC3=O)O[C@@H]2COC(=O)c3cc(O)c(O)c(O)c3-c3c(cc(O)c(O)c3O)C(=O)O[C@@H]12)c1cc(O)c(O)c(O)c1 | Protein disulfide-isomerase A4 (PDIA4, Homo sapiens, UniProt P13667) | enzyme activity, fluorescence |  | 7.8 µM
CONC(=O)c1c(C)n(-c2nc3c(c(NCc4ccccc4)n2)CCCN3)c2ccccc12 | VCP | enzyme activity, ADP detection |  | 1.64 µM
COc1ccc(N(Cc2csc(-c3ccccc3)n2)C(=O)CCCCCC(=O)NO)cc1 | HDAC4 | enzyme activity |  | > 10 µM
O=C(NO)c1ccc(Cn2cnc3c(Nc4ccc(Cl)cc4)ncnc32)cc1 | HDAC4 | enzyme activity |  | 3.11 µM
CCc1oc2ccccc2c1C(=O)c1cc(Br)c(O)c(Br)c1 | SLCO1B3 | transporter uptake, radiometric | oocytes | 25.3 µM
CC(C)(/C=C(\C#N)C(=O)N1CCC[C@@H](n2nc(-c3ccc(Oc4ccccc4)cc3F)c3c(N)ncnc32)C1)N1CCN(C2COC2)CC1 | BLK | enzyme activity |  | 0.000376 µM
O=C1C[C@@H](c2ccccc2)Oc2cc(O)cc(O)c21 | P4HB | enzyme activity, fluorescence |  | > 500 µM
CC#CC(=O)N1CC[C@@H](n2c(=O)n(-c3ccc(Oc4ccccc4)cc3)c3c(N)ncnc32)C1 | BLK | enzyme activity |  | 0.793 µM
Cc1cc2c(C(N)=O)cccc2n1-c1nc(NCc2ccccc2)c2c(n1)NC(C)CC2 (centres unmarked) | VCP | enzyme activity, ADP detection |  | 0.039 µM
COc1ccc(N(Cc2csc(-c3ccc(Br)cc3)n2)C(=O)CCCCCC(=O)NO)cc1 | HDAC4 | enzyme activity |  | > 10 µM
Nc1cnccc1Nc1ccc(Cl)c(Cl)c1 | G/T mismatch-specific thymine DNA glycosylase (TDG, Homo sapiens, UniProt Q13569) | enzyme activity |  | > 100 µM
O=C(O[C@@H]1Cc2c(O)cc(O)cc2O[C@@H]1c1ccc(O)c(O)c1)c1cc(O)c(O)c(O)c1 | P4HB | enzyme activity, fluorescence |  | > 500 µM
CN(Cc1cnc2nc(N)nc(N)c2n1)c1ccc(C(=O)N[C@@H](CCC(=O)O)C(=O)O)cc1 | SLCO1B3 S112A | transporter uptake, radiometric | 2 min | > 100 µM
N=C(N)c1ccc(OCCCCCOc2ccc(C(=N)N)cc2)cc1 | Coagulation factor XIII A chain (F13A1, Homo sapiens, UniProt P00488) | enzyme activity, fluorescence |  | > 50 µM
CC(=O)O[C@H]1C(=O)[C@@]2(C)[C@H]([C@H](OC(=O)c3ccccc3)[C@]3(O)C[C@H](OC(=O)[C@H](O)[C@@H](NC(=O)c4ccccc4)c4ccccc4)C(C)=C1C3(C)C)[C@]1(OC(C)=O)CO[C@@H]1C[C@@H]2O | SLCO1B3 S112A | transporter uptake, radiometric | 2 min | 87.7 µM
Cc1cc(O)c(-c2ccc([C@@H](C)CN(C)C)cc2)c2c1[nH]c(=O)c1sccc12 | Cyclin-dependent kinase 13, with cyclin K (CDK13, Homo sapiens, UniProt Q14004) | enzyme activity |  | > 1 µM
